Assay results taken from ChEMBL document CHEMBL4842367, “Strategies toward Discovery of Potent and Orally Bioavailable Proteolysis Targeting Chimera Degraders of Androgen Receptor for the Treatment of Prostate Cancer” (J Med Chem, 2021).
Active and inactive are the calls of the source. The calls are words filed in the database; no cut-off is given here.

Assays:
LNCaP = assay: Growth inhibition of human LNCaP cells assessed as cell viability measured after 4 days in presence of R1881 by WST-8 assay; format: functional, cell-based; details: 96 h
How it was run: (§1)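 LNCaP and VCaP cells exposed to compounds for 4 days in charcoal-stripped medium containing 0.1 nM R1881; viability read by WST-8 assay.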

VCaP [1] = assay: Growth inhibition of human VCaP cells assessed as cell viability measured after 4 days in presence of R1881 by WST-8 assay; format: functional, cell-based; details: 96 h; how it was run: as §1
[2] = Oral bioavailability in ICR mouse at 3 mg/kg measured up to 24 hrs by LC-MS/MS analysis; format: ADME, organism-based; details: in vivo
How it was run: (§2)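 Male ICR mice, single oral gavage (3 or 5 mg/kg) in 5% DMSO/10% solutol/85% saline, three mice per group. Separate IV tail-vein bolus group (1 or 2 mg/kg) in the same vehicle. Blood sampled at 0.083–24 h, one sample per mouse, plasma diluted threefold and analysed by LC–MS/MS; noncompartmental parameters.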

[3] = Tmax in ICR mouse at 3 mg/kg, po measured up to 24 hrs by LC-MS/MS analysis; format: ADME, organism-based; details: in vivo; how it was run: as §2
[4] = Half life in ICR mouse at 1 mg/kg, iv measured up to 24 hrs by LC-MS/MS analysis; format: ADME, organism-based; details: in vivo
How it was run: (§3)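 Male ICR mice received a single tail-vein IV bolus in 5% DMSO/10% solutol/85% saline at 5 mL/kg. Blood was taken at 0.083, 0.25, 0.5, 1, 2, 4, 6, 8 and 24 h, with n = 3 per time point and each mouse sampled once. Plasma supernatant was diluted three times with water and analysed by LC-MS/MS, and terminal T1/2 was derived noncompartmentally.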

[5] = target: T1, Protein cereblon/Androgen receptor (Homo sapiens, UniProt P10275+Q96SW2); assay: Protac activity at CRBN/AR in human VCaP cells assessed as induction of AR degradation measured after 24 hrs by western blot analysis
Target sequence in this assay (P10275 whole entry): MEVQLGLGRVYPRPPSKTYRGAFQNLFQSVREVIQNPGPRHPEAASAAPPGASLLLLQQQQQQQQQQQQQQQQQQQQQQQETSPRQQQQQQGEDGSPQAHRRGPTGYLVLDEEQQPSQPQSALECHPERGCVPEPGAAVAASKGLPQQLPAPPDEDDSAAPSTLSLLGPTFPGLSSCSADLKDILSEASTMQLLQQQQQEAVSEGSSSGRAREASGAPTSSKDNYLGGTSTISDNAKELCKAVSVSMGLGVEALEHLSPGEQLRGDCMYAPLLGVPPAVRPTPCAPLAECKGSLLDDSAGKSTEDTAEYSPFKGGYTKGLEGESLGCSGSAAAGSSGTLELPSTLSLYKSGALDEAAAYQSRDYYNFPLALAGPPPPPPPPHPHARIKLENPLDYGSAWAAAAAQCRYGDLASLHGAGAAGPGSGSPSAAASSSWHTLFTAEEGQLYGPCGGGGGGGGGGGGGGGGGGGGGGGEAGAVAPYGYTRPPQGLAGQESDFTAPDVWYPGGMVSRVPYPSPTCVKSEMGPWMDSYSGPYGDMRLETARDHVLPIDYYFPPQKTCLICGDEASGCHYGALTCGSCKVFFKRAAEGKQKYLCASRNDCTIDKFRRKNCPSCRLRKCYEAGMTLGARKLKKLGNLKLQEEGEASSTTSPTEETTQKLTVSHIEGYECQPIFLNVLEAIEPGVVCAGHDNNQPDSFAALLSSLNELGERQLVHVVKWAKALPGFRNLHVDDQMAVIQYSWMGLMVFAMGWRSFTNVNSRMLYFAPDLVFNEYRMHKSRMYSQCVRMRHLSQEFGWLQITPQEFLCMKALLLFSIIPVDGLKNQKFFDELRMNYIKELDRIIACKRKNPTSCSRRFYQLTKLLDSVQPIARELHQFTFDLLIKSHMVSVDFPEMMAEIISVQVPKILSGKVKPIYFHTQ
Target sequence in this assay (Q96SW2 whole entry): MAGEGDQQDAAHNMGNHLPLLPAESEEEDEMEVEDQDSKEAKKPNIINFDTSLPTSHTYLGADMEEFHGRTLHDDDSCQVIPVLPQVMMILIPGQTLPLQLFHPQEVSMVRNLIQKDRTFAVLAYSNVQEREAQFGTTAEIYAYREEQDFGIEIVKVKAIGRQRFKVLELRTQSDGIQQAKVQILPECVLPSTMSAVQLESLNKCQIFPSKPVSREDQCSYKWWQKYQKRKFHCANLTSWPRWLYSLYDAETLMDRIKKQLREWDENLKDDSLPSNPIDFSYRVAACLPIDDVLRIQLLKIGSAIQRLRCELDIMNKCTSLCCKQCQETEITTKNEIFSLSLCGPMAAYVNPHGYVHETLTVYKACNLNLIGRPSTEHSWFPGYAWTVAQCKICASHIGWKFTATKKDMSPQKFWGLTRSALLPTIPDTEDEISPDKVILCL

[6] = Plasma concentration in CB17 SCID mouse at 10 mg/kg, po measured after 3 hr by LC-MS/MS analysis; format: ADME, organism-based
How it was run: (§4)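 Single oral gavage at 10 mg/kg in 100% PEG200 to non-tumor-bearing male mice; three mice per time point, blood collected at 1, 3 and 6 h, plasma obtained by centrifugation and measured by LC–MS/MS; reported as mean ± SD.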

[7] = target: T1, Protein cereblon/Androgen receptor; assay: Protac activity at CRBN/AR in human VCAP cells assessed as induction of AR degradation at 1 uM by western blot analysis relative to control; format: cell-based; details: time 24.0 hrs
Target sequence in this assay (P10275 whole entry, looked up): as the sequence (P10275 whole entry) above
Target sequence in this assay (Q96SW2 whole entry, looked up): as the sequence (Q96SW2 whole entry) above

[8] = Plasma concentration in CB17 SCID mouse at 10 mg/kg, po measured after 1 hr by LC-MS/MS analysis; format: ADME, organism-based; how it was run: as §4
[9] = target: T1, Protein cereblon/Androgen receptor; assay: Protac activity at CRBN/AR in human VCaP cells assessed as induction of AR degradation at 0.001 uM measured after 24 hrs by western blot analysis relative to control; format: cell-based
Target sequence in this assay (P10275 whole entry, looked up): as the sequence (P10275 whole entry) above
Target sequence in this assay (Q96SW2 whole entry, looked up): as the sequence (Q96SW2 whole entry) above

[10] = target: T1, Protein cereblon/Androgen receptor; assay: Protac activity at CRBN/AR in human VCaP cells assessed as induction of AR degradation at 0.1 uM measured after 24 hrs by western blot analysis relative to control; format: cell-based
Target sequence in this assay (P10275 whole entry, looked up): as the sequence (P10275 whole entry) above
Target sequence in this assay (Q96SW2 whole entry, looked up): as the sequence (Q96SW2 whole entry) above

[11] = target: T1, Protein cereblon/Androgen receptor; assay: Protac activity at CRBN/AR in human VCaP cells assessed as induction of AR degradation at 0.01 uM measured after 24 hrs by western blot analysis relative to control; format: cell-based
How it was run: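 VCaP cells treated 24 h at 1, 10, 100 and 1000 nM; lysed in RIPA with protease/phosphatase inhibitors, run on 4–12% SDS-PAGE, blotted to PVDF. AR bands background-subtracted and normalized to loading control; degradation relative to DMSO, average of three independent experiments.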
Target sequence in this assay (P10275 whole entry, looked up): as the sequence (P10275 whole entry) above
Target sequence in this assay (Q96SW2 whole entry, looked up): as the sequence (Q96SW2 whole entry) above

[12] = Plasma concentration in CB17 SCID mouse at 10 mg/kg, po measured after 6 hr by LC-MS/MS analysis; format: ADME, organism-based; how it was run: as §4
VCaP [13] = assay: Antitumor activity against human VCaP cells xenografted in SCID mouse assessed as tumor growth inhibition at 40 mg/kg, po measured on day 21 relative to control; format: functional; details: 504 h, read-out: TGI
How it was run: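 Male CB17 SCID mice implanted s.c. with 5 × 10⁶ VCaP cells in Matrigel; at average tumor volume 150 mm³, size-matched and randomized, seven per group. Oral gavage daily for 21 days in 100% PEG200. Tumors measured 2–3 times weekly, volume = length × width²/2; TGI (%) = (Vc − Vt)/(Vc − Vo) × 100 using group medians at start and end.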

[14] = Drug uptake in human VCaP cells xenografted in SCID mouse tumor tissue at 20 mg/kg, po single dose measured after 6 hrs by LC-MS/MS analysis; format: ADME, organism-based, Neoplasm; details: in vivo
How it was run: (§5)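 Single oral gavage, 20 mg/kg in 100% PEG200, to male SCID mice bearing one VCaP tumor each (about 200 mm³). Plasma and tumor taken at 6 and 24 h, three mice per time point. Tumors frozen, ground in liquid nitrogen, homogenized in water/acetonitrile 4:1, precipitated with cold acetonitrile; analysis by positive-ion MRM LC–MS/MS.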

Mus musculus [15] = assay: Reduction in AR protein level in tumor of human VCaP cells xenografted in SCID mouse at 20 mg/kg, po single dose measured after 24 hrs by Western blot analysis; format: functional, organism-based
How it was run: (§6)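 SCID mice bearing VCaP xenografts given one oral dose of 20 mg/kg; tumors harvested at 6 and 24 h after dosing and AR protein measured by Western blot with GAPDH loading control.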

[16] = Tmax in ICR mouse at 5 mg/kg, po measured up to 24 hrs by LC-MS/MS analysis; format: ADME, organism-based; details: in vivo; how it was run: as §2
[17] = Plasma concentration in human VCaP cells xenografted in SCID mouse at 20 mg/kg, po single dose measured after 6 hrs by LC-MS/MS analysis; format: ADME, organism-based; how it was run: as §5
Mus musculus [18] = assay: Reduction in AR protein level in tumor of human VCaP cells xenografted in SCID mouse at 20 mg/kg, po single dose measured after 6 hrs by Western blot analysis; format: functional, organism-based; how it was run: as §6
[19] = Oral bioavailability in ICR mouse at 5 mg/kg measured up to 24 hrs by LC-MS/MS analysis; format: ADME, organism-based; details: in vivo; how it was run: as §2
[20] = Drug uptake in human VCaP cells xenografted in SCID mouse tumor tissue at 20 mg/kg, po single dose measured after 24 hrs by LC-MS/MS analysis; format: ADME, organism-based, Neoplasm; details: in vivo
How it was run: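 Male CB17 SCID mice carried subcutaneous VCaP xenografts, implanted as 5 × 10⁶ cells in Matrigel, grown to about 200 mm³. Mice received a single oral gavage of 20 mg/kg in 100% PEG200. Tumors were collected at 6 and 24 h, three mice per time point, and frozen. They were homogenized in water/acetonitrile 4:1, protein-precipitated with cold acetonitrile, and assayed by LC-MS/MS (positive-ion MRM). Values are mean ± SD.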

[21] = Plasma concentration in human VCaP cells xenografted in SCID mouse at 20 mg/kg, po single dose measured after 24 hrs by LC-MS/MS analysis; format: ADME, organism-based; how it was run: as §5
[22] = Half life in ICR mouse at 2 mg/kg, iv measured up to 24 hrs by LC-MS/MS analysis; format: ADME, organism-based; details: in vivo; how it was run: as §3

| SMILES | EC50 [5] | concentration at 3 h [6] | Activity [7] | concentration at 1 h [8] | Activity [9] | Activity [10] | Activity [11] | concentration at 6 h [12] | other results |
| --- | --- | --- | --- | --- | --- | --- | --- | --- | --- |
| CN1C(=O)CCC(N2C(=O)c3ccc(N4CCC(CN5CCN(c6ccc(C(=O)N[C@H]7C(C)(C)[C@H](Oc8ccc(C#N)c(Cl)c8)C7(C)C)cc6)CC5)CC4)cc3C2=O)C1=O (some centres undefined) | – | – | – | – | – | – | – | – | IC50 (LNCaP): 237 nM; IC50 (VCaP [1]): 783 nM |
| CC1(C)[C@H](NC(=O)c2ccc(N3CCC(CN4CCN(c5ccc6c(c5)C(=O)N(C5CCC(=O)NC5=O)C6=O)CC4)CC3)cc2)C(C)(C)[C@H]1Oc1ccc(C#N)c(Cl)c1 (some centres undefined) | 0.4 nM | – | – | – | – | – | – | – | F [2]: 33%; Tmax [3]: 4.7 h; t1/2 [4]: 25.5 h |
| CNC(=O)c1ccc(N2C(=S)N(c3ccc(C#N)c(C(F)(F)F)c3)C(=O)C2(C)C)cc1F [ENZALUTAMIDE] | – | – | – | – | – | – | – | – | inhibition in vivo at 40 mg/kg (VCaP [13]): 39% |
| CC1(C)[C@H](NC(=O)c2ccc(N3CCC(N4CCN(c5ccc6c(c5)C(=O)N(C5CCC(=O)NC5=O)C6=O)CC4)CC3)cc2)C(C)(C)[C@H]1Oc1ccc(C#N)c(Cl)c1 (some centres undefined) | 0.1 nM | – | – | – | – | – | – | – | F [2]: 24%; Tmax [3]: 6 h; t1/2 [4]: 21 h |
| CC1(C)[C@H](NC(=O)c2ccc(N3CCN(C4CCN(c5ccc6c(c5)C(=O)N(C5CCC(=O)NC5=O)C6=O)CC4)CC3)cc2)C(C)(C)[C@H]1Oc1ccc(C#N)c(Cl)c1 (some centres undefined) | 0.8 nM | – | – | – | – | – | – | – | Drug uptake [14]: 315 ng/kg; Activity (Mus musculus [15]): Active; Tmax [16]: 4 h; concentration at 6 h [17]: 803 ng/mL; Activity (Mus musculus [18]): Active; F [19]: 37%; Drug uptake [20]: 685 ng/g; concentration at 24 h [21]: 776 ng/mL |
| CN1CCN(c2ccc(C(=O)N[C@H]3C(C)(C)[C@H](Oc4ccc(C#N)c(Cl)c4)C3(C)C)cc2)CC1 | – | – | – | – | – | – | – | – | IC50 (LNCaP): 81 nM; IC50 (VCaP [1]): 49 nM |

Continued, in another order:

| EC50 [5] | concentration at 3 h [6] | Activity [7] | concentration at 1 h [8] | Activity [9] | Activity [10] | Activity [11] | concentration at 6 h [12] | SMILES | other results |
| --- | --- | --- | --- | --- | --- | --- | --- | --- | --- |
| – | 8 ng/mL | 79% | 16.9 ng/mL | 69% | 77% | 85% | 1.6 ng/mL | CC1(C)[C@H](NC(=O)c2ccc(NCCCCCCNc3ccc4c(c3)C(=O)N(C3CCC(=O)NC3=O)C4=O)cc2)C(C)(C)[C@H]1Oc1ccc(C#N)c(Cl)c1 (some centres undefined) | – |
| – | 55.9 ng/mL | 97% | 111 ng/mL | 49% | 89% | 84% | 2.9 ng/mL | CC1(C)[C@H](NC(=O)c2ccc(NCCCCCNc3ccc4c(c3)C(=O)N(C3CCC(=O)NC3=O)C4=O)cc2)C(C)(C)[C@H]1Oc1ccc(C#N)c(Cl)c1 (some centres undefined) | – |
| – | 919 ng/mL | 76% | 1240 ng/mL | 58% | 79% | 83% | 604 ng/mL | CC1(C)[C@H](NC(=O)c2ccc(N3CCN(CCNc4ccc5c(c4)C(=O)N(C4CCC(=O)NC4=O)C5=O)CC3)cc2)C(C)(C)[C@H]1Oc1ccc(C#N)c(Cl)c1 (some centres undefined) | – |
| 0.2 nM | – | – | – | – | – | – | – | CC1(C)[C@H](NC(=O)c2ccc(N3CCN(CC4CN(c5ccc6c(c5)C(=O)N(C5CCC(=O)NC5=O)C6=O)C4)CC3)cc2)C(C)(C)[C@H]1Oc1ccc(C#N)c(Cl)c1 (some centres undefined) | Drug uptake [14]: 718 ng/g; Activity (Mus musculus [15]): Active; Tmax [16]: 4 h; concentration at 6 h [17]: 1360 ng/mL; F [19]: 75%; Drug uptake [20]: 1740 ng/g; concentration at 24 h [21]: 1670 ng/mL; t1/2 [22]: 17.8 h |
| – | 254 ng/mL | 53% | 267 ng/mL | 22% | 54% | 37% | 96.9 ng/mL | CC1(C)[C@H](NC(=O)c2ccc(N3CCN(CCCNc4ccc5c(c4)C(=O)N(C4CCC(=O)NC4=O)C5=O)CC3)cc2)C(C)(C)[C@H]1Oc1ccc(C#N)c(Cl)c1 (some centres undefined) | – |
